From ChEMBL document CHEMBL1136183, “Antitumor agents. Part 226: synthesis and cytotoxicity of 2-phenyl-4-quinolone acetic acids and their esters” (Bioorg Med Chem Lett, 2003)
≈ marks a conversion by molar mass, not a printed value. Calls of active or inactive are those of the source. The rule behind the calls is not given here.

Assays:
1A9 [1] = assay: In vitro cytotoxicity evaluated against human ovarian cancer (1A9 cell line); NA is not active; format: functional, cell-based
Method in brief: (§1)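 SRB assay on human tumour cell lines. Absorbance read at 562 nm and compared with untreated cells. ED50 is the concentration giving a 50% reduction in absorbance.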

A549 [2] = assay: In vitro cytotoxicity evaluated against human lung cancer (A549 cell line); format: functional; conditions: read-out: ED50 (the source's name); method in brief: as §1
A549 [3] = assay: In vitro percent inhibition evaluated against human lung cancer (A549 cell line) at >20 ug/mL; format: functional
Method in brief: (§2)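 Same SRB cytotoxicity assay, absorbance at 562 nm versus untreated cells. Value is the percentage inhibition at the concentration tested.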

HOS [4] = assay: In vitro cytotoxicity evaluated against human bone carcinoma (HOS cell line); NA is not active; format: functional, cell-based; method in brief: as §1
MCF7 [5] = assay: In vitro percent inhibition evaluated against human breast cancer (MCF-7 cell line) at >20 ug/mL; format: functional; method in brief: as §2
KB [6] = assay: In vitro cytotoxicity evaluated against human epidermoid nasopharynx carcinoma (KB cell line); NA is not active; format: functional, cell-based; method in brief: as §1
MCF7 [7] = assay: In vitro cytotoxicity evaluated against human breast cancer (MCF-7 cell line); format: functional; conditions: read-out: ED50 (the source's name); method in brief: as §1
SK-MEL-2 [8] = assay: In vitro cytotoxicity evaluated against human melanoma cancer (SKMEL-2 cell line); format: functional; conditions: read-out: ED50 (the source's name); method in brief: as §1
SK-MEL-2 [9] = assay: In vitro percent inhibition evaluated against human melanoma cancer (SKMEL-2 cell line) at >20 ug/mL; format: functional; method in brief: as §2
U-87 MG [10] = assay: In vitro cytotoxicity evaluated against human glioblastoma carcinoma (U87-MG cell line); NA is not active; format: functional, cell-based; conditions: U-87MG ATCC; method in brief: as §1
Tubulin alpha chain = Tubulin alpha chain (Sus scrofa, UniProt P02550); assay: Inhibitory concentration required against tubulin polymerization determined using tubulin assay; format: functional
Chain of Tubulin alpha chain (P02550 whole entry, looked up): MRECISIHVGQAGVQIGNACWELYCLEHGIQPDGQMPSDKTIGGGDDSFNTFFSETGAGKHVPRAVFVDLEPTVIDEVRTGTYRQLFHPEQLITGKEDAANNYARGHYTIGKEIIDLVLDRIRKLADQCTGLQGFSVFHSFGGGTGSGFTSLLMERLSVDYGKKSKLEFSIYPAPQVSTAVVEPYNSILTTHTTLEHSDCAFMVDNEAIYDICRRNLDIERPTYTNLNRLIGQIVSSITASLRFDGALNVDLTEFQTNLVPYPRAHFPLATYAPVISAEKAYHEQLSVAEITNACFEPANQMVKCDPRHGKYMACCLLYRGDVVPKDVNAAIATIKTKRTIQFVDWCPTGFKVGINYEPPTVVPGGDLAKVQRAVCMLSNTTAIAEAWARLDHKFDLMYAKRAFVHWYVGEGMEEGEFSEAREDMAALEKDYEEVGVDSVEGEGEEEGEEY
Method in brief: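 Tubulin polymerization assay. IC50 is the concentration that inhibits extent of assembly by 50% after 20 min at 26 °C. At least two independent experiments per compound.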

1A9 [11] = assay: In vitro cytotoxicity evaluated against human ovarian cancer (1A9 cell line); format: functional; conditions: read-out: ED50 (the source's name); method in brief: as §1
HOS [12] = assay: In vitro cytotoxicity evaluated against human bone carcinoma (HOS cell line); format: functional; conditions: read-out: ED50 (the source's name); method in brief: as §1
KB [13] = assay: In vitro cytotoxicity evaluated against human epidermoid nasopharynx carcinoma (KB cell line); format: functional; conditions: read-out: ED50 (the source's name); method in brief: as §1
U-87 MG [14] = assay: In vitro cytotoxicity evaluated against human glioblastoma carcinoma (U87-MG cell line); format: functional, U-87MG ATCC; conditions: read-out: ED50 (the source's name); method in brief: as §1
1A9 [15] = assay: In vitro percent inhibition evaluated against human ovarian cancer (1A9 cell line) at >20 ug/mL; format: functional; method in brief: as §2
HOS [16] = assay: In vitro percent inhibition evaluated against human bone carcinoma (HOS cell line) at >20 ug/mL; format: functional; method in brief: as §2
KB [17] = assay: In vitro percent inhibition evaluated against human epidermoid nasopharynx carcinoma (KB cell line) at >20 ug/mL; format: functional; method in brief: as §2
U-87 MG [18] = assay: In vitro percent inhibition evaluated against human glioblastoma carcinoma (U87-MG cell line) at >20 ug/mL; format: functional, U-87MG ATCC; method in brief: as §2
A549 [19] = assay: In vitro cytotoxicity evaluated against human lung cancer (A549 cell line); NA is not active; format: functional, cell-based; method in brief: as §1

`O=C(O)Cc1cccc2nc(-c3ccccc3F)cc(O)c12` was tested, and the ED50 (1A9 [1]) was “inactive”, the EC50 (A549 [2]) was over 20 µg/mL and the Inhibition (A549 [3]) was 8%. For the same molecule, the ED50 (HOS [4]) was “inactive”, the Inhibition (MCF7 [5]) was 7% and the ED50 (KB [6]) was “inactive”. It also gave an EC50 (MCF7 [7]) of over 20 µg/mL, an EC50 (SK-MEL-2 [8]) of over 20 µg/mL and an Inhibition (SK-MEL-2 [9]) of 9%. The ED50 (U-87 MG [10]) was “inactive” and the IC50 (Tubulin alpha chain) was over 40 µM.
Molecule `O=C(O)Cc1cccc2c(O)cc(-c3ccccc3)nc12` has an EC50 (1A9 [11]) of 0.04 µg/mL (≈ 0.143 µM), an EC50 (A549 [2]) of 0.11 µg/mL (≈ 0.394 µM) and an EC50 (HOS [12]) of 0.07 µg/mL (≈ 0.251 µM). For the same molecule, the EC50 (KB [13]) was 0.04 µg/mL (≈ 0.143 µM), the EC50 (MCF7 [7]) was 0.44 µg/mL (≈ 1.58 µM) and the EC50 (SK-MEL-2 [8]) was 0.06 µg/mL (≈ 0.215 µM). It also gave an EC50 (U-87 MG [14]) of 0.12 µg/mL (≈ 0.43 µM) and an IC50 (Tubulin alpha chain) of over 40 µM.
`O=C(O)Cc1ccc2nc(-c3ccccc3F)cc(O)c2c1` showed an EC50 (1A9 [11]) of over 20 µg/mL, an Inhibition (1A9 [15]) of 37% and an EC50 (A549 [2]) of over 20 µg/mL. For the same molecule, the Inhibition (A549 [3]) was 24%, the Inhibition (HOS [16]) was 15% and the EC50 (HOS [12]) was over 20 µg/mL. It also gave an Inhibition (KB [17]) of 36%, an EC50 (KB [13]) of over 20 µg/mL and an Inhibition (MCF7 [5]) of 16%. For the same molecule, the EC50 (MCF7 [7]) was over 20 µg/mL, the EC50 (SK-MEL-2 [8]) was over 20 µg/mL and the Inhibition (SK-MEL-2 [9]) was 17%. The EC50 (U-87 MG [14]) was over 20 µg/mL, the Inhibition (U-87 MG [18]) was 9% and the IC50 (Tubulin alpha chain) was 5.2 µM.
`O=C(O)Cc1cccc2c(O)cc(-c3ccccc3F)nc12` showed an EC50 (1A9 [11]) of 0.02 µg/mL (≈ 0.0673 µM), an EC50 (A549 [2]) of 0.06 µg/mL (≈ 0.202 µM) and an EC50 (HOS [12]) of 0.04 µg/mL (≈ 0.135 µM). The EC50 (KB [13]) was 0.03 µg/mL (≈ 0.101 µM), the EC50 (MCF7 [7]) was 0.12 µg/mL (≈ 0.404 µM) and the EC50 (SK-MEL-2 [8]) was 0.05 µg/mL (≈ 0.168 µM). It also gave an EC50 (U-87 MG [14]) of 0.07 µg/mL (≈ 0.235 µM) and an IC50 (Tubulin alpha chain) of over 40 µM.
`COC(=O)Cc1cccc2c(O)cc(-c3ccccc3)nc12` was tested, and the EC50 (1A9 [11]) was over 20 µg/mL, the Inhibition (1A9 [15]) was 30% and the ED50 (A549 [19]) was “inactive”. For the same molecule, the Inhibition (HOS [16]) was 7%, the EC50 (HOS [12]) was over 20 µg/mL and the Inhibition (KB [17]) was 8%. For the same molecule, the EC50 (KB [13]) was over 20 µg/mL, the Inhibition (MCF7 [5]) was 15% and the EC50 (MCF7 [7]) was over 20 µg/mL. For the same molecule, the EC50 (SK-MEL-2 [8]) was over 20 µg/mL, the Inhibition (SK-MEL-2 [9]) was 12% and the ED50 (U-87 MG [10]) was “inactive”. For the same molecule, the IC50 (Tubulin alpha chain) was 30 µM.
Molecule `COC(=O)Cc1cccc2c(O)cc(-c3ccccc3F)nc12` has an EC50 (1A9 [11]) of 7.5 µg/mL (≈ 24.1 µM), an EC50 (A549 [2]) of over 10 µg/mL and an Inhibition (A549 [3]) of 22%. For the same molecule, the Inhibition (HOS [16]) was 18%, the EC50 (HOS [12]) was over 10 µg/mL and the Inhibition (KB [17]) was 29%. It also gave an EC50 (KB [13]) of over 10 µg/mL, an Inhibition (MCF7 [5]) of 14% and an EC50 (MCF7 [7]) of over 10 µg/mL. The EC50 (SK-MEL-2 [8]) was over 10 µg/mL, the Inhibition (SK-MEL-2 [9]) was 11% and the ED50 (U-87 MG [10]) was “inactive”. For the same molecule, the IC50 (Tubulin alpha chain) was 5.5 µM.
Molecule `O=C(O)Cc1ccc2c(O)cc(-c3ccccc3F)nc2c1` has an EC50 (1A9 [11]) of over 20 µg/mL, an Inhibition (1A9 [15]) of 15% and an EC50 (A549 [2]) of over 20 µg/mL. For the same molecule, the Inhibition (A549 [3]) was 21%, the ED50 (HOS [4]) was “inactive” and the Inhibition (KB [17]) was 8%. For the same molecule, the EC50 (KB [13]) was over 20 µg/mL, the Inhibition (MCF7 [5]) was 13% and the EC50 (MCF7 [7]) was over 20 µg/mL. The EC50 (SK-MEL-2 [8]) was over 20 µg/mL, the Inhibition (SK-MEL-2 [9]) was 14% and the ED50 (U-87 MG [10]) was “inactive”. For the same molecule, the IC50 (Tubulin alpha chain) was 10 µM.
